Laboratory results from ChEMBL document CHEMBL1137560, “Synthesis and monoamine oxidase inhibitory activity of new pyridazine-, pyrimidine- and 1,2,4-triazine-containing tricyclic derivatives” (J Med Chem, 2007).

Experiments:
[1] = target: T1, Amine oxidase [flavin-containing] B (Rattus norvegicus, UniProt P19643); experiment: Inhibition of MAOB in rat brain mitochondria
T1 sequence (P19643 whole entry): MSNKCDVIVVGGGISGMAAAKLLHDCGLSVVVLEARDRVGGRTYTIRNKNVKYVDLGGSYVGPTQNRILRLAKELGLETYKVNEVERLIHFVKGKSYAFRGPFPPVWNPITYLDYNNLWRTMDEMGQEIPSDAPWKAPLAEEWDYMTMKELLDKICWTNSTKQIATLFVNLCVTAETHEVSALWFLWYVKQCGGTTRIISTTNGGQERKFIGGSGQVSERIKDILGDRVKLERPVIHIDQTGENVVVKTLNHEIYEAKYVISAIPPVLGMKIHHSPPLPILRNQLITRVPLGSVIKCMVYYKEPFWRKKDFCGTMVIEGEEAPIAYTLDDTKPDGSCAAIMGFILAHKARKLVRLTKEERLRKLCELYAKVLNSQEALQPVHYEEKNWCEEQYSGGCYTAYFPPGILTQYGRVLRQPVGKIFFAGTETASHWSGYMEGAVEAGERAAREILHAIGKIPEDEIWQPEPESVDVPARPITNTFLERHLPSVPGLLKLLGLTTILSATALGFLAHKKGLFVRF
Method in brief: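 MAO-B measured in rat brain mitochondrial suspension after 5 min preincubation with clorgyline. Incubations at pH 7.40 (isotonic phosphate/KCl) and 37 °C, 5% DMSO cosolvent. Kynuramine 60 µM (its KM); 4-hydroxyquinoline formation read continuously at 314 nm. Highest concentration 100 µM; IC50 derived by hyperbolic equation fit.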

[2] = target: T2, Amine oxidase [flavin-containing] A (Rattus norvegicus, UniProt P21396); experiment: Inhibition of MAOA in rat brain mitochondria at 10 uM
T2 sequence (P21396 whole entry): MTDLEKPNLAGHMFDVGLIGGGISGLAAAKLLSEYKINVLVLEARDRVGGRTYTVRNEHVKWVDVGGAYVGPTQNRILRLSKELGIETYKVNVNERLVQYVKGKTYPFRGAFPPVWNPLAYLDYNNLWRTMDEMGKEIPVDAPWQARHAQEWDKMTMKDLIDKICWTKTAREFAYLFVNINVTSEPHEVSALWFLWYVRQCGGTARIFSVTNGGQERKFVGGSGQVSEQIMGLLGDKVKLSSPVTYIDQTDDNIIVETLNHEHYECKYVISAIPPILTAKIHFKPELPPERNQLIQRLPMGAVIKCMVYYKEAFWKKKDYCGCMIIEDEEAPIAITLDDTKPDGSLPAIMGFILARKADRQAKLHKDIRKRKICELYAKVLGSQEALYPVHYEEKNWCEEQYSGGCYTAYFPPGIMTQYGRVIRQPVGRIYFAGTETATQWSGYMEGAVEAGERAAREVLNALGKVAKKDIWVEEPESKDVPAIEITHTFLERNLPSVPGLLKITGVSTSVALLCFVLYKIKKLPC

[3] = target: T1, Amine oxidase [flavin-containing] B; experiment: Inhibition of MAOB in rat brain mitochondria at 10 uM
[4] = target: T2, Amine oxidase [flavin-containing] A; experiment: Inhibition of MAOA in rat brain mitochondria
Method in brief: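 Rat brain mitochondrial suspension, isotonic Na2HPO4/KH2PO4–KCl buffer, pH 7.40, 37 °C, with 5% DMSO cosolvent. Preincubated 5 min with selegiline to isolate MAO-A. Continuous spectrophotometric assay: 90 µM kynuramine (its KM) oxidized to 4-hydroxyquinoline, followed at 314 nm. Top concentration tested 100 µM; IC50 calculated from a hyperbolic equation.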

[5] = target: T2, Amine oxidase [flavin-containing] A; experiment: Inhibition of MAOA in rat brain mitochondria at 50 uM
[6] = target: T1, Amine oxidase [flavin-containing] B; experiment: Inhibition of MAOB in rat brain mitochondria at 50 uM
[7] = target: T1, Amine oxidase [flavin-containing] B; experiment: Inhibition of MAOB in rat brain mitochondria at 25 uM
Method in brief: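 Rat brain mitochondrial suspension, pre-treated 5 min with clorgyline to isolate MAO-B. Kynuramine substrate at 60 µM (its KM) in isotonic Na2HPO4/KH2PO4/KCl buffer, pH 7.40, 37 °C, with 5% DMSO cosolvent. 4-Hydroxyquinoline formation followed continuously at 314 nm. Percent inhibition taken at the compound's maximum solubility; means ± SEM of three experiments, each run in duplicate.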

[8] = target: T1, Amine oxidase [flavin-containing] B; experiment: Inhibition of MAOB in rat brain mitochondria at 20 uM
[9] = target: T2, Amine oxidase [flavin-containing] A; experiment: Inhibition of MAOA in rat brain mitochondria at 1 uM
[10] = target: T1, Amine oxidase [flavin-containing] B; experiment: Inhibition of MAOB in rat brain mitochondria at 1 uM

O=C1c2ccccc2-c2nnc(COc3ccccc3)cc21
IC50 [1]: 2.51 µM | inhibition at 10 µM [2]: 0%

O=C1c2ccccc2-c2nnc(COc3ccc(C(F)(F)F)cc3)cc21
inhibition at 10 µM [3]: 48% | inhibition at 10 µM [2]: 0%

O=C1c2ccccc2-c2nnc(OCc3ccccc3)cc21
IC50 [4]: > 100 µM | IC50 [1]: 55 µM

O=C1c2ccccc2-c2nn(-c3ccccc3)c(=O)cc21
IC50 [1]: 38 µM | inhibition at 50 µM [5]: 46%

Nc1cccc(-c2nnc3c(n2)-c2ccccc2C3=O)c1
inhibition at 10 µM [3]: 17% | inhibition at 10 µM [2]: 12%

c1ccc2c(c1)nnc1c3ccccc3[nH]c21
IC50 [4]: 29.7 µM | inhibition at 50 µM [6]: 29%

c1ccc2c(c1)CCc1c-2[nH]c2ccccc12
IC50 [4]: 12 µM | inhibition at 25 µM [7]: 38%

O=C1c2ccccc2-c2nc(-c3cccc([N+](=O)[O-])c3)nnc21
IC50 [1]: 0.08 µM | inhibition at 10 µM [2]: 23%

c1ccc(-c2ncc3c(n2)Cc2ccccc2-3)cc1
IC50 [4]: 16.7 µM | IC50 [1]: 13 µM

c1ccc(-c2ncc3c(n2)-c2ccccc2C3)cc1
IC50 [4]: 18 µM | inhibition at 20 µM [8]: 37%

O=C1c2ccccc2-c2ncnc(-c3ccccc3)c21
IC50 [4]: 21.6 µM | IC50 [1]: 34 µM

O=C1c2ccccc2-c2nnc(COc3ccc(F)cc3)cc21
IC50 [1]: 1.9 µM | inhibition at 10 µM [2]: 12%

O=C(c1ccccc1)c1cnncc1-c1ccc(Cl)cc1
IC50 [4]: 30.8 µM | IC50 [1]: > 100 µM

Cc1ncc2c(n1)C(=O)c1ccccc1-2
IC50 [4]: 47.1 µM | IC50 [1]: 9.4 µM

O=C1c2ccccc2-c2cnc(-c3cccc([N+](=O)[O-])c3)nc21
inhibition at 1 µM [9]: 5% | inhibition at 1 µM [10]: 12%

O=C1c2ccccc2-c2nnc(-c3cccc([N+](=O)[O-])c3)nc21
IC50 [1]: 0.912 µM | inhibition at 10 µM [2]: 3%

O=C1c2ccccc2-c2nc(-c3ccccc3)nnc21
IC50 [1]: 6.31 µM | inhibition at 10 µM [2]: 21%
